# M4 PAM – CHRM4 positive allosteric modulation. P08173. CHO-K1 hM4/Gqi5, Fluo-8 calcium fluorescence, ACh EC20; 0% = ACh EC20, 100% = maximal ACh. activation, % at 3 µM. 360,000 compounds, 0.4% hits. AID 624126;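 active means activation above its plate's cutoff, the mean activation of sample wells plus 3 SD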
# Target sequence (P08173 whole entry, looked up): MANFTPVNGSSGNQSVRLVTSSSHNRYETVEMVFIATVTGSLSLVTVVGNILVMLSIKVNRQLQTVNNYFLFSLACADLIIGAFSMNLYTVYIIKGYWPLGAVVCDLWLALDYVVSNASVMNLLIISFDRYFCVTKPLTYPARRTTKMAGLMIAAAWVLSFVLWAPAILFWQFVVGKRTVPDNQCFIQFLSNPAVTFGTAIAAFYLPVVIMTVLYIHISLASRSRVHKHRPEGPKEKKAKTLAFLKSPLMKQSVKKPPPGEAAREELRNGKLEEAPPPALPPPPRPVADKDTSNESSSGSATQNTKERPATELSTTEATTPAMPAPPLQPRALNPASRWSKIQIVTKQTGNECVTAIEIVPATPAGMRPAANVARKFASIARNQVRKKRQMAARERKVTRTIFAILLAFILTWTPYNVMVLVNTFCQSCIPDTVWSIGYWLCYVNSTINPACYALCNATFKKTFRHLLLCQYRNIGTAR
# CHRM4 agonist – CHRM4 agonism in calcium assay; P08173; CHO-K1 hM4/Gqi5, Fluo-8 calcium fluorescence; vehicle 0%, full acetylcholine response 100%; activation, % at 3 µM; 360,000 compounds, 0.14% hits;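 active means activation above the run mean over all test wells plus 3 SD, cut at about 32% in these data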;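 further: peak over basal fluorescence ratio per well then scaled between controls; 0% = DMSO wells and 100% = acetylcholine at EC100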
# M5 antag – antagonists of human muscarinic M5 receptor (CHRM5). P08912. CHO-hM5 cells, Fluo-8 calcium fluorescence, ACh EC80. inhibition, % at 3 µM. 360,000 compounds, 0.59% hits;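 active means inhibition above a per-plate cutoff, the mean of that plate's test compounds plus 3 SD, cut at about 27% in these data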;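 further: 0% = acetylcholine EC80 with DMSO and 100% = DMSO without agonist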
# CHRM5 agonist – agonists of human muscarinic M5 receptor (CHRM5); AID 624037; activation, % at 3 µM; 360,000 compounds, 0.19% hits; CHO-K1 hM5 cells, Fluo-8 calcium fluorescence; 0% DMSO wells, 100% maximal acetylcholine response; P08912;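 active means activation above the run's mean over test compounds plus 3 SD, cut at about 23% in these data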;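 further: signal is peak over basal fluorescence ratio across the kinetic read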
# M4 antag – CHRM4 antagonism in calcium assay. P08173. CHO-hM4 cells, ACh EC80, Fluo-8 calcium fluorescence. inhibition, % at 3 µM. 360,000 compounds, 0.73% hits;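 active means inhibition above its plate's cutoff, the mean inhibition of sample wells plus 3 SD, cut at about 27% in these data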;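 further: 0% = acetylcholine EC80 with DMSO and 100% = DMSO without agonist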
# M5 PAM – positive allosteric modulators of human muscarinic M5 receptor; activation, % at 3 µM; 360,000 compounds, 0.3% hits; CHO-K1 hM5, Fluo-8 calcium, ACh EC20 PAM; 0% = ACh EC20, 100% = ACh EC100;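 active means activation above the run cutoff, the mean activation of all test compounds plus 3 SD, cut at about 18% in these data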
#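 Assay system: CHO-K1 hM5 cells. Also added: acetylcholine at EC20 concentration, added after compound. Dosing: 3 µM, single dose. Times: compound preincubation 140 s before EC20 acetylcholine addition. Signal: Fluo-8 calcium fluorescence. Measure: % activation relative to EC20 and EC100 ACh responses. Repeats: singlicate, one well per test compound.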
# * marks the source's active call; other numbers are inactive results. Compounds with a hit are over-represented: about 1.8% of the library has one in this group of screens.
SMILES,M4 PAM,CHRM4 agonist,M5 antag,CHRM5 agonist,M4 antag,M5 PAM
Cc1cc([N+](=O)[O-])ccc1NC(=O)C(C)N1CCN(c2ccccn2)CC1 (stereo unspecified),0.9,-1.3,3.2,-5.5,5.4,3.7
CC(C)(C)c1ccc(-c2cn(-c3ccc(Br)cc3)c3[n+]2CCCS3)cc1,-19.2,2.9,58.3*,-11.1,50.3*,-20.4
O=C(NCc1ccco1)c1cccc(NS(=O)(=O)c2cccc(F)c2)c1,-9.2,0.0,3.3,-0.2,-5.5,-3.1
CCC(c1nc2ccccc2[nH]1)n1c(=O)c(-c2cccnc2)nc2ccccc21 (stereo unspecified),-1.9,-2.3,2.3,0.3,13.4,2.2
CN1CCN(c2ccc(CNS(=O)(=O)c3ccc(F)cc3Cl)cc2)CC1,19.6*,1.7,1.0,-5.7,5.1,4.2
O=C(Nc1ccncc1)c1ccc(-c2ccccc2)cc1,-12.1,14.4,33.5*,5.1,19.6,-28.7
O=[N+]([O-])c1cc(S(=O)(=O)NCCCN2CCOCC2)ccc1Cl,-5.3,0.6,-5.2,-1.4,-2.3,-2.5
CSCCC(NS(=O)(=O)c1ccc(Cl)cc1)C(=O)OCC(=O)c1c(C)[nH]c2ccccc12 (stereo unspecified),-12.7,14.8,25.8,2.7,32.7*,-12.7
COc1ccccc1C(=O)Nc1ccc(-c2nnc(SCC(=O)O)n2C)cc1,19.2,2.2,-0.1,-3.4,37.3*,10.5
COc1cccc(CNC(=O)CCNS(=O)(=O)c2ccc3[nH]c(=O)oc3c2)c1,16.4*,-0.5,-3.6,-3.2,-4.2,6.0
COc1cc(C(=O)NNC(=S)NC(=O)c2ccc(Cl)cc2)cc(OC)c1OC,-9.4,43.8*,7.6,33.1*,5.3,-14.2
Cc1oc(S(=O)(=O)N2CCCCC2)cc1NC(=O)Nc1ccc(Cl)cc1,-23.7,22.1,31.7*,8.7,0.6,-28.1
O=C(COc1ccccc1Cl)N1CCN(c2ccccn2)CC1,-2.5,1.3,9.4,-2.9,3.6,-2.7
Cc1cc(Br)ccc1NC(=O)CN1C(=O)C2C3CC(c4ccccc4)C(C3)C2C1=O (stereo unspecified),-21.2,10.2,19.4,2.5,28.2*,-9.4
CCN(CC)CCOC(=O)C1(c2ccc(OC)c(OC)c2)CCCC1,-12.2,0.7,28.3*,-8.0,6.4,-15.8
CCC(C)NC(=O)C1CCCN(c2nc(C)cc(OC)n2)C1 (stereo unspecified),24.6*,1.9,-17.2,-7.4,-12.1,20.4*
Cc1cccc(C=Nc2ccc3c4c(cccc24)CC3)c1O,-12.0,22.6,24.0,33.8*,25.9,-8.9
Fc1ccc2[nH]c3c(NCc4ccccc4)ncnc3c2c1,-10.3,23.3,36.6*,9.7,8.8,-16.1
Cc1ccc(C)c(Cn2nnc(C(=O)Nc3ccc4c(c3)OCCO4)c2N)c1,6.8,22.9,5.9,36.2*,-4.1,2.3
Cc1cc(C)cc(N2CC(C(=O)NC3CCCCC3)CC2=O)c1 (stereo unspecified),-3.7,2.4,11.7,-4.3,-0.6,1.8
Cc1ccc(OCCC(=O)OCC(=O)c2c(N)n(CC(C)C)c(=O)n(C)c2=O)cc1,-9.7,15.6,16.0,2.7,0.3,-27.8
CC1CCCN(CCCCOc2cccc(Br)c2)C1 (stereo unspecified),-17.8,4.0,4.8,-7.8,35.2*,-17.5
CCOc1ccc(/C=C/C(=O)c2c(O)c3ccccc3oc2=O)cc1,2.5,-0.3,2.2,-2.4,14.0,-0.9
COc1cccc(NC(=O)Cn2nnc(C(=O)NCc3ccc4c(c3)OCO4)c2N)c1,2.6,3.6,-19.1,0.2,-3.8,22.1*
COc1cccc(-n2c(SCC(=O)NCc3ccco3)nnc2-c2c[nH]c3ccccc23)c1,8.6,0.2,2.5,-0.1,-16.3,-3.0
NC(=O)NC(=O)COC(=O)c1cccc(NS(=O)(=O)/C=C/c2ccccc2)c1,-7.4,1.2,-1.3,-2.4,-8.0,-3.5

# Compound activity (PubChem)
